Reference: ChEMBL document CHEMBL1152820, “Plasmid-encoded ACC-4, an extended-spectrum cephalosporinase variant from Escherichia coli” (Antimicrob Agents Chemother, 2007)
≈ marks a conversion by molar mass, not a printed value.

T1: Beta-lactamase ACC-4 (Escherichia coli, UniProt A4ZYU9)
T1 sequence (A4ZYU9 whole entry): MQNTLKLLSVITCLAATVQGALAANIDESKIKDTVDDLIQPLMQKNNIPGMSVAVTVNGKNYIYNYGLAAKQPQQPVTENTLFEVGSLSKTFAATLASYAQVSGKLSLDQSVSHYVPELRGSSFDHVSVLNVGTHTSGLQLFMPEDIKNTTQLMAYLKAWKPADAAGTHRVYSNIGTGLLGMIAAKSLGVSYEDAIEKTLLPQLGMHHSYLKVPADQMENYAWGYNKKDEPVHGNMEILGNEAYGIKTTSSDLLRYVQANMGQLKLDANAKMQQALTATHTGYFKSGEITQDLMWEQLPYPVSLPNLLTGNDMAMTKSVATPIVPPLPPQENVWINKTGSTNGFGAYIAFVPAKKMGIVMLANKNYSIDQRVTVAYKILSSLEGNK

B1: Beta-lactamase ACC-4 (Escherichia coli), A4ZYU9 (protein)
chain: T1 sequence (A4ZYU9 whole entry)

How the values were obtained:
Escherichia coli [1] = experiment: Antimicrobial activity against Escherichia coli MC4100 harboring pA-acc1 plasmid by agar dilution technique; type: functional
Escherichia coli [2] = experiment: Antimicrobial activity against Escherichia coli MC4100 harboring pA-acc4 plasmid by agar dilution technique; type: functional
Escherichia coli [3] = experiment: Antimicrobial activity against Escherichia coli MC4100 harboring pB-acc1 plasmid by agar dilution technique; type: functional
Escherichia coli [4] = experiment: Antimicrobial activity against Escherichia coli MC4100 harboring pB-acc4 plasmid by agar dilution technique; type: functional
Beta-lactamase ACC-4 = molecular target: T1, Beta-lactamase ACC-4; experiment: Inhibition of Escherichia coli beta-lactamase ACC4
Method in brief: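 ACC-4 from mid-log E. coli(pS18-d): sonicated, ultracentrifuged, Q-Sepharose flowthrough then S-Sepharose (0–0.6 M NaCl gradient, phosphate pH 6.8), >95% pure by SDS-PAGE.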

Escherichia coli [5] = experiment: Antimicrobial activity against Escherichia coli MC4100 harboring pACYC184 plasmid by agar dilution technique; type: functional
Escherichia coli [6] = experiment: Antimicrobial activity against Escherichia coli MC4100 harboring pBCSK plasmid by agar dilution technique; type: functional
Hafnia alvei [7] = experiment: Activity of Hafnia alvei beta-lactamase ACC-1 assessed as nmol of compound hydrolysis per ug of protein
Hafnia alvei [8] = experiment: Activity of Hafnia alvei beta-lactamase ACC-1
Hafnia alvei [9] = experiment: Ratio of Vmax to Km for Hafnia alvei beta-lactamase ACC-1
[10] = substrate: CC(C)(O/N=C(\C(=O)N[C@@H]1C(=O)N2C(C(=O)[O-])=C(C[n+]3ccccc3)CS[C@H]12)c1csc(N)n1)C(=O)O; experiment: (§1) Activity of Escherichia coli beta-lactamase ACC4 by UV spectrophotometry
Method in brief: (§2)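 ACC-4 purified from E. coli carrying pS18-d, grown to mid-log in broth with 100 μg/ml ampicillin. Sonicated, then Q-Sepharose and S-Sepharose chromatography (NaCl 0 to 0.6 M, phosphate pH 6.8), >95% pure. Substrate hydrolysis at 30°C, pH 7.0, followed by UV spectrophotometry. kcat and Km are means of four independent measurements.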

[11] = substrate: CO/N=C(\C(=O)N[C@@H]1C(=O)N2C(C(=O)[O-])=C(C[N+]3(C)CCCC3)CS[C@H]12)c1csc(N)n1; experiment: as §1; method in brief: as §2
[12] = substrate: CC(=O)OCC1=C(C(=O)O)N2C(=O)[C@@H](NC(=O)Cc3cccs3)[C@H]2SC1; experiment: as §1; method in brief: as §2
[13] = substrate: CC1(C)S[C@@H]2[C@H](NC(=O)Cc3ccccc3)C(=O)N2[C@H]1C(=O)O; experiment: as §1; method in brief: as §2
[14] = substrate: CO[C@@]1(NC(=O)Cc2cccs2)C(=O)N2C(C(=O)O)=C(COC(N)=O)CS[C@@H]21; experiment: as §1; method in brief: as §2
[15] = substrate: CCN1CCN(C(=O)N[C@@H](C(=O)N[C@@H]2C(=O)N3[C@@H]2SC(C)(C)[C@@H]3C(=O)O)c2ccccc2)C(=O)C1=O; experiment: as §1; method in brief: as §2
[16] = substrate: CO/N=C(\C(=O)N[C@@H]1C(=O)N2C(C(=O)O)=C(COC(C)=O)CS[C@H]12)c1csc(N)n1; experiment: as §1; method in brief: as §2
[17] = substrate: CC(C)(O/N=C(\C(=O)N[C@@H]1C(=O)N2C(C(=O)[O-])=C(C[n+]3ccccc3)CS[C@H]12)c1csc(N)n1)C(=O)O; experiment: (§3) Ratio of Kcat to Km for Escherichia coli beta-lactamase ACC4 by UV spectrophotometry; method in brief: as §2
[18] = substrate: CO/N=C(\C(=O)N[C@@H]1C(=O)N2C(C(=O)[O-])=C(C[N+]3(C)CCCC3)CS[C@H]12)c1csc(N)n1; experiment: as §3; method in brief: as §2
[19] = substrate: CC(=O)OCC1=C(C(=O)O)N2C(=O)[C@@H](NC(=O)Cc3cccs3)[C@H]2SC1; experiment: as §3; method in brief: as §2
[20] = substrate: CC1(C)S[C@@H]2[C@H](NC(=O)Cc3ccccc3)C(=O)N2[C@H]1C(=O)O; experiment: as §3; method in brief: as §2
[21] = substrate: CCN1CCN(C(=O)N[C@@H](C(=O)N[C@@H]2C(=O)N3[C@@H]2SC(C)(C)[C@@H]3C(=O)O)c2ccccc2)C(=O)C1=O; experiment: as §3; method in brief: as §2
[22] = substrate: CO/N=C(\C(=O)N[C@@H]1C(=O)N2C(C(=O)O)=C(COC(C)=O)CS[C@H]12)c1csc(N)n1; experiment: as §3; method in brief: as §2

Row | Molecule | MIC (Escherichia coli [1]) [µg/mL] | MIC (Escherichia coli [2]) [µg/mL] | MIC (Escherichia coli [3]) [µg/mL] | MIC (Escherichia coli [4]) [µg/mL] | MIC (Escherichia coli [5]) [µg/mL] | MIC (Escherichia coli [6]) [µg/mL] | other results
1 | CO/N=C(\C(=O)N[C@@H]1C(=O)N2C(C(=O)[O-])=C(C[N+]3(C)CCCC3)CS[C@H]12)c1csc(N)n1 | 0.12 (≈ 0.25 µM) | 0.12 (≈ 0.25 µM) | 0.12 (≈ 0.25 µM) | 0.25 (≈ 0.52 µM) | – | – | –
2 | C[C@]1(/C=C\C#N)[C@H](C(=O)O)N2C(=O)C[C@H]2S1(=O)=O | – | – | – | – | – | – | IC50 (Beta-lactamase ACC-4): 10300 nM
3 | CC1(C)S[C@@H]2[C@H](NC(=O)[C@H](N)c3ccc(O)cc3)C(=O)N2[C@H]1C(=O)O [AMOXICILLIN] | > 512 | > 512 | > 512 | > 512 | 4 (≈ 10.9 µM) | 4 (≈ 10.9 µM) | –
4 | C[C@H]1[C@H](NC(=O)/C(=N\OC(C)(C)C(=O)O)c2csc(N)n2)C(=O)N1S(=O)(=O)O [AZTREONAM] | 0.5 (≈ 1.15 µM) | 2 (≈ 4.59 µM) | 1 (≈ 2.3 µM) | 2 (≈ 4.59 µM) | – | – | IC50 (Beta-lactamase ACC-4): 32 nM
5 | N[C@@H](C(=O)N[C@@H]1C(=O)N2C(C(=O)O)=C(Cl)CS[C@H]12)c1ccccc1 [CEFACLOR ANHYDROUS] | > 512 | > 512 | > 512 | > 512 | 2 (≈ 5.44 µM) | 2 (≈ 5.44 µM) | –
6 | CO/N=C(\C(=O)N[C@@H]1C(=O)N2C(C(=O)O)=C(COC(C)=O)CS[C@H]12)c1csc(N)n1 [CEFOTAXIME] | 8 (≈ 17.6 µM) | 32 (≈ 70.3 µM) | 16 (≈ 35.1 µM) | 64 (≈ 141 µM) | ≤ 0.06 | ≤ 0.06 | Vmax (Hafnia alvei [7]): < 0.01 nmol/min/µg
7 | CO[C@@]1(NC(=O)C2SC(=C(C(N)=O)C(=O)O)S2)C(=O)N2C(C(=O)O)=C(CSc3nnnn3C)CS[C@@H]21 (stereo partly drawn) [CEFOTETAN] | 1 (≈ 1.74 µM) | 1 (≈ 1.74 µM) | 1 (≈ 1.74 µM) | 1 (≈ 1.74 µM) | 0.5 (≈ 0.869 µM) | 0.5 (≈ 0.869 µM) | –
8 | CO[C@@]1(NC(=O)Cc2cccs2)C(=O)N2C(C(=O)O)=C(COC(N)=O)CS[C@@H]21 [CEFOXITIN] | 4 (≈ 9.36 µM) | 4 (≈ 9.36 µM) | 4 (≈ 9.36 µM) | 4 (≈ 9.36 µM) | 2 (≈ 4.68 µM) | 2 (≈ 4.68 µM) | Vmax (Hafnia alvei [7]): < 0.002 nmol/min/µg
9 | CC(C)(O/N=C(\C(=O)N[C@@H]1C(=O)N2C(C(=O)[O-])=C(C[n+]3ccccc3)CS[C@H]12)c1csc(N)n1)C(=O)O [CEFTAZIDIME] | 32 (≈ 58.5 µM) | 256 (≈ 468 µM) | 128 (≈ 234 µM) | 512 (≈ 937 µM) | 0.25 (≈ 0.457 µM) | 0.25 (≈ 0.457 µM) | Km (Hafnia alvei [8]): 17 µM; Vmax/Km (Hafnia alvei [9]): < 0.01; Vmax (Hafnia alvei [7]): < 0.025 nmol/min/µg
10 | CO/N=C(\C(=O)N[C@@H]1C(=O)N2C(C(=O)O)=C(CSc3nc(=O)c(O)nn3C)CS[C@H]12)c1csc(N)n1 [CEFTRIAXONE] | 16 (≈ 28.9 µM) | 32 (≈ 57.7 µM) | 32 (≈ 57.7 µM) | 128 (≈ 231 µM) | 0.12 (≈ 0.216 µM) | 0.12 (≈ 0.216 µM) | –
11 | CO/N=C(\C(=O)N[C@@H]1C(=O)N2C(C(=O)O)=C(COC(N)=O)CS[C@H]12)c1ccco1 [CEFUROXIME] | 128 (≈ 302 µM) | > 512 | 128 (≈ 302 µM) | > 512 | 1 (≈ 2.36 µM) | 1 (≈ 2.36 µM) | –
12 | CC(=O)OCC1=C(C(=O)O)N2C(=O)[C@@H](NC(=O)Cc3cccs3)[C@H]2SC1 [CEPHALOTHIN] | > 512 | > 512 | > 512 | > 512 | 2 (≈ 5.04 µM) | 2 (≈ 5.04 µM) | –
13 | Cc1onc(-c2ccccc2Cl)c1C(=O)N[C@@H]1C(=O)N2[C@@H]1SC(C)(C)[C@@H]2C(=O)O [CLOXACILLIN] | – | – | – | – | – | – | IC50 (Beta-lactamase ACC-4): 26 nM
14 | CCN1CCN(C(=O)N[C@@H](C(=O)N[C@@H]2C(=O)N3[C@@H]2SC(C)(C)[C@@H]3C(=O)O)c2ccccc2)C(=O)C1=O [PIPERACILLIN] | 64 (≈ 124 µM) | 32 (≈ 61.8 µM) | 256 (≈ 495 µM) | 128 (≈ 247 µM) | 0.5 (≈ 0.966 µM) | 0.5 (≈ 0.966 µM) | Km (Hafnia alvei [8]): 1.4 µM; Vmax/Km (Hafnia alvei [9]): 0.12; Vmax (Hafnia alvei [7]): 0.17 nmol/min/µg
15 | B1 | – | – | – | – | – | – | Km [10]: 15 µM; kcat [10]: 1.5 s⁻¹; Km [11]: 73 µM; kcat [11]: 0.14 s⁻¹; Km [12]: 30 µM; kcat [12]: 96 s⁻¹; Km [13]: 3.8 µM; kcat [13]: 0.59 s⁻¹; kcat [14]: < 0.01 s⁻¹; Km [15]: 1.1 µM; kcat [15]: 0.13 s⁻¹; Km [16]: 9.4 µM; kcat [16]: 2.7 s⁻¹; kcat/Km [17]: 100000 M⁻¹ s⁻¹; kcat/Km [18]: 2000 M⁻¹ s⁻¹; kcat/Km [19]: 3.2e+06 M⁻¹ s⁻¹; kcat/Km [20]: 160000 M⁻¹ s⁻¹; kcat/Km [21]: 120000 M⁻¹ s⁻¹; kcat/Km [22]: 290000 M⁻¹ s⁻¹
